In brackets after ≈: the same amount, converted by molar mass.
Key:
Clostridioides difficile [1] = assay: Antimicrobial activity against Clostridium difficile infected in patient assessed as incomplete relief of clostridium difficile associated diarrhea symptom in patient at 400 […], po every 12 hrs for 10 days; type: functional
Clostridioides difficile [2] = assay: Antimicrobial activity against Clostridium difficile infected in patient assessed as percentage of patient require no further treatment at 100 […], po every 12 hrs for 10 days; type: functional
Summary of the method: (§1)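 Phase 2 open-label randomized dose-ranging trial; adults with mild to moderate CDI (primary episode or first relapse, positive toxin by EIA or cytotoxicity assay), oral dosing for 10 days. Clinical failure was defined as the need for additional therapy during the treatment period. Failures underwent C. difficile culture and toxin testing.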

Clostridioides difficile [3] = assay: Antimicrobial activity against Clostridium difficile infected in patient assessed as recurrence of diarrhea within 6 weeks after treatment at 400 mg/kg, po every 12 hrs for 10 days; type: functional
[4] = Drug level in clostridium difficile infected patient feces at 400 […], po every 12 hrs for 10 days by RP-HPLC/MS; type: ADME, organism-based; parameters: route oral; details: human, faeces, read-out: Activity
Summary of the method: (§2)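 The complete 24-h stool output was collected on day 10 (or the final dosing day if treatment stopped early) and frozen at −80°C. Stool was homogenized in acetonitrile-acetic acid, diluted with acetonitrile, spiked with OP-1393 internal standard, and analysed by RP-HPLC-MS/MS. The assay standard range for parent was 10 to 2,000 ng/ml. Results are reported as mean ± SD in μg/g.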

[5] = Drug level in clostridium difficile infected patient plasma at 400 […], po every 12 hrs for 10 days by RP-HPLC/MS; type: ADME, organism-based; parameters: route oral; details: human, read-out: Activity
Summary of the method: (§3)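 Plasma was sampled 0.5 h before and 2 h after dosing on the first and last days of the 10-day oral regimen. Samples were methanol-acetic acid precipitated with OP-1393 internal standard, C18 solid-phase extracted, and analysed by RP-HPLC (40°C column) with tandem quadrupole MS. Assay range was 5 to 1,000 ng/ml for parent and OP-1118.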

[6] = Drug level in clostridium difficile infected patient plasma at 100 […], po every 12 hrs for 10 days by RP-HPLC/MS; type: ADME, organism-based; parameters: route oral; details: human, read-out: Activity; summary of the method: as §3
Clostridioides difficile [7] = assay: Antimicrobial activity against Clostridium difficile infected in patient assessed as recurrence of diarrhea within 6 weeks after treatment at 200 mg/kg, po every 12 hrs for 10 days; type: functional
Clostridioides difficile [8] = assay: Antimicrobial activity against Clostridium difficile infected in patient assessed as incomplete relief of clostridium difficile associated diarrhea symptom in patient at 100 […], po every 12 hrs for 10 days; type: functional
Clostridioides difficile [9] = assay: Antimicrobial activity against Clostridium difficile infected in patient assessed as percentage of patient require no further treatment at 200 […], po every 12 hrs for 10 days; type: functional; summary of the method: as §1
Clostridioides difficile [10] = assay: Antimicrobial activity against Clostridium difficile infected in patient assessed as resolving of diarrhea after 10 days at 100 […], po every 12 hrs for 10 days; type: functional
Summary of the method: (§4)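 Open-label randomized phase 2 trial in mild to moderate CDI patients, oral dosing over a 10-day regimen. Resolution of diarrhea was defined as the first day with one or two non-watery, non-loose stools in 24 h, sustained through treatment up to study day 10. Time to resolution was counted from the first dose.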

Clostridioides difficile [11] = assay: Antimicrobial activity against Clostridium difficile infected in patient assessed as clinical failure at 400 […], po every 12 hrs for 10 days; type: functional; summary of the method: as §1
[12] = Drug level in clostridium difficile infected patient feces at 200 […], po every 12 hrs for 10 days by RP-HPLC/MS; type: ADME, organism-based; parameters: route oral; details: human, faeces, read-out: Activity; summary of the method: as §2
Clostridioides difficile [13] = assay: Antimicrobial activity against Clostridium difficile infected in patient assessed as incomplete relief of clostridium difficile associated diarrhea symptom in patient at 200 […], po every 12 hrs for 10 days; type: functional
Clostridioides difficile [14] = assay: Antimicrobial activity against Clostridium difficile infected in patient assessed as complete relief of clostridium difficile associated diarrhea symptom in patient at 100 […], po every 12 hrs for 10 days; type: functional
Clostridioides difficile [15] = assay: Antimicrobial activity against Clostridium difficile infected in patient assessed as percentage of patient require further treatment at 100 […], po every 12 hrs for 10 days; type: functional; summary of the method: as §1
Clostridioides difficile [16] = assay: Antimicrobial activity against Clostridium difficile infected in patient assessed as percentage of patient require further treatment at 400 […], po every 12 hrs for 10 days; type: functional; summary of the method: as §1
Clostridioides difficile [17] = assay: Antimicrobial activity against Clostridium difficile infected in patient assessed as recurrence of diarrhea within 6 weeks after treatment at 100 […], po every 12 hrs for 10 days; type: functional
[18] = Drug level in clostridium difficile infected patient feces at 100 […], po every 12 hrs for 10 days by RP-HPLC/MS; type: ADME, organism-based; parameters: route oral; details: human, faeces, read-out: Activity; summary of the method: as §2
Clostridioides difficile [19] = assay: Antimicrobial activity against Clostridium difficile infected in patient assessed as complete relief of clostridium difficile associated diarrhea symptom in patient at 200 […], po every 12 hrs for 10 days; type: functional
Clostridioides difficile [20] = assay: Antimicrobial activity against Clostridium difficile infected in patient assessed as clinical failure at 100 […], po every 12 hrs for 10 days; type: functional; summary of the method: as §1
Clostridioides difficile [21] = assay: Antimicrobial activity against Clostridium difficile infected in patient assessed as resolving of diarrhea after 10 days at 400 […], po every 12 hrs for 10 days; type: functional; summary of the method: as §4
Clostridioides difficile [22] = assay: Antimicrobial activity against Clostridium difficile infected in patient assessed as resolving of diarrhea after 10 days at 200 […], po every 12 hrs for 10 days; type: functional; summary of the method: as §4
Clostridioides difficile [23] = assay: Antimicrobial activity against Clostridium difficile infected in patient assessed as complete relief of clostridium difficile associated diarrhea symptom in patient at 400 […], po every 12 hrs for 10 days; type: functional
Clostridioides difficile [24] = assay: Antimicrobial activity against Clostridium difficile infected in patient assessed as percentage of patient require further treatment at 200 […], po every 12 hrs for 10 days; type: functional; summary of the method: as §1
Clostridioides difficile [25] = assay: Antimicrobial activity against Clostridium difficile infected in patient assessed as resolution of diarrhea on day 10 at 100 […], po every 12 hrs for 10 days; type: functional; summary of the method: as §4
Clostridioides difficile [26] = assay: Antimicrobial activity against Clostridium difficile; type: functional
Clostridioides difficile [27] = assay: Antimicrobial activity against Clostridium difficile infected in patient assessed as percentage of patient require no further treatment at 400 […], po every 12 hrs for 10 days; type: functional; summary of the method: as §1
Clostridioides difficile [28] = assay: Antimicrobial activity against Clostridium difficile infected in patient assessed as resolution of diarrhea on day 10 at 400 […], po every 12 hrs for 10 days; type: functional; summary of the method: as §4
Clostridioides difficile [29] = assay: Antimicrobial activity against Clostridium difficile infected in patient assessed as resolution of diarrhea on day 10 at 200 […], po every 12 hrs for 10 days; type: functional; summary of the method: as §4
Clostridioides difficile [30] = assay: Antimicrobial activity against Clostridium difficile infected in patient assessed as clinical failure at 200 […], po every 12 hrs for 10 days; type: functional; summary of the method: as §1
Plasma [31] = assay: Drug level in clostridium difficile infected patient plasma at 200 […], po every 12 hrs for 10 days by RP-HPLC/MS; type: ADME, organism-based; parameters: route oral; details: human, in vivo; summary of the method: as §3
[32] = Drug level in clostridium difficile infected patient feces assessed as OP-1118 metabolite level at 100 […], po every 12 hrs for 10 days by RP-HPLC/MS; type: ADME, organism-based; parameters: route oral; details: human, in vivo; summary of the method: as §2
[33] = Drug level in clostridium difficile infected patient feces assessed as OP-1118 metabolite level at 200 […], po every 12 hrs for 10 days by RP-HPLC/MS; type: ADME, organism-based; parameters: route oral; details: human, in vivo; summary of the method: as §2
Plasma [34] = assay: Drug level in clostridium difficile infected patient plasma assessed as OP-1118 metabolite level at 200 […], po every 12 hrs for 10 days by RP-HPLC/MS; type: ADME, organism-based; parameters: route oral; details: human, in vivo; summary of the method: as §3
Plasma [35] = assay: Drug level in clostridium difficile infected patient plasma assessed as OP-1118 metabolite level at 400 […], po every 12 hrs for 10 days by RP-HPLC/MS; type: ADME, organism-based; parameters: route oral; details: human, in vivo; summary of the method: as §3
[36] = Drug level in clostridium difficile infected patient feces assessed as OP-1118 metabolite level at 400 […], po every 12 hrs for 10 days by RP-HPLC/MS; type: ADME, organism-based; parameters: route oral; details: human, in vivo; summary of the method: as §2
Plasma [37] = assay: Drug level in clostridium difficile infected patient plasma assessed as OP-1118 metabolite level at 100 […], po every 12 hrs for 10 days by RP-HPLC/MS; type: ADME, organism-based; parameters: route oral; details: human, in vivo; summary of the method: as §3

CCc1c(Cl)c(O)c(Cl)c(O)c1C(=O)O[C@H]1[C@H](O)[C@H](OC)[C@H](OC/C2=C\C=C\C[C@H](O)/C(C)=C/[C@H](CC)[C@@H](O[C@@H]3OC(C)(C)[C@@H](OC(=O)C(C)C)[C@H](O)[C@@H]3O)/C(C)=C/C(C)=C/C[C@@H]([C@@H](C)O)OC2=O)O[C@@H]1C [FIDAXOMICIN]
Activity (Clostridioides difficile [1]): 13.3%
Activity (Clostridioides difficile [2]): 31.3%
Activity (Clostridioides difficile [3]): 6.3%
concentration at 10 days [4]: 1.43e+06 ng/g
concentration at 10 days [5]: 84.9 ng/mL
concentration at 10 days [6]: 12.3 ng/mL
Activity (Clostridioides difficile [7]): 0%
Activity (Clostridioides difficile [8]): 56.3%
Activity (Clostridioides difficile [9]): 18.8%
Activity (Clostridioides difficile [10]): 14%
Activity (Clostridioides difficile [11]): 0%
concentration at 10 days [12]: 442000 ng/g
Activity (Clostridioides difficile [13]): 37.5%
Activity (Clostridioides difficile [14]): 37.5%
Activity (Clostridioides difficile [15]): 12.5%
Activity (Clostridioides difficile [16]): 0%
Activity (Clostridioides difficile [17]): 8.3%
concentration at 10 days [18]: 256000 ng/g
Activity (Clostridioides difficile [19]): 50%
Activity (Clostridioides difficile [20]): 14%
Activity (Clostridioides difficile [21]): 6%
Activity (Clostridioides difficile [22]): 7%
Activity (Clostridioides difficile [23]): 86.7%
Activity (Clostridioides difficile [24]): 12.5%
Activity (Clostridioides difficile [25]): 71%
MIC90 (Clostridioides difficile [26]): 0.125 µg/mL (≈ 0.118 µM)
Activity (Clostridioides difficile [27]): 13.3%
Activity (Clostridioides difficile [28]): 94%
Activity (Clostridioides difficile [29]): 80%
Activity (Clostridioides difficile [30]): 13%
Activity (Plasma [31]): 9.37e-05 mg/mL

Cc1ncc([N+](=O)[O-])n1CCO [METRONIDAZOLE]
MIC90 (Clostridioides difficile [26]): 0.5 µg/mL (≈ 2.92 µM)

CCc1c(Cl)c(O)c(Cl)c(O)c1C(=O)O[C@H]1[C@H](O)[C@H](OC)[C@H](OC/C2=C\C=C\C[C@H](O)/C(C)=C/[C@H](CC)[C@@H](O[C@@H]3OC(C)(C)[C@@H](O)[C@H](O)[C@@H]3O)/C(C)=C/C(C)=C/C[C@@H]([C@@H](C)O)OC2=O)O[C@@H]1C
Activity [32]: 393 µg/g
Activity [33]: 430 µg/g
Activity (Plasma [34]): 154.3 ng/mL
Activity (Plasma [35]): 402.3 ng/mL
Activity [36]: 760 µg/g
Activity (Plasma [37]): 77.2 ng/mL

CN[C@H](CC(C)C)C(=O)N[C@H]1C(=O)N[C@@H](CC(N)=O)C(=O)N[C@H]2C(=O)N[C@H]3C(=O)N[C@H](C(=O)N[C@H](C(=O)O)c4cc(O)cc(O)c4-c4cc3ccc4O)[C@H](O)c3ccc(c(Cl)c3)Oc3cc2cc(c3O[C@@H]2O[C@H](CO)[C@@H](O)[C@H](O)[C@H]2O[C@H]2C[C@](C)(N)[C@H](O)[C@H](C)O2)Oc2ccc(cc2Cl)[C@H]1O [VANCOMYCIN]
MIC90 (Clostridioides difficile [26]): 2 µg/mL (≈ 1.38 µM)
